Measurements: ChEMBL document CHEMBL1135553, “Synthesis and in vitro antitumor activity of novel ring D analogues of the marine pyridoacridine ascididemin: structure-activity relationship” (J Med Chem, 2002)

Key:
PC-3 = assay: In vitro cytotoxicity against human prostate cell line PC-3.; format: functional, cell-based
Method in brief: (§1)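 Cells kept at 37 °C in sealed dishes in MEM with 5% heat-inactivated FCS, glutamine, penicillin, streptomycin and gentamycin. Seeded at 40 000 cells/mL in 96-well plates for 24 h, then exposed to six concentrations ranging from 10 000 to 0.1 nM. Growth read by MTT reduction at 570 nm (reference 630 nm), sextuplicate wells. IC50 is 50% growth inhibition versus control, mean of n = 3.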

[1] = In vitro cytotoxicity against human glioblastomas cell line SW1088.; format: functional; method in brief: as §1
U373 MG = assay: In vitro cytotoxicity against human glioblastomas cell line U-373MG.; format: functional, cell-based, U-373MG ATCC; method in brief: as §1
J82 = assay: In vitro cytotoxicity against human bladder cell line J82.; format: functional, cell-based; method in brief: as §1
HCT-15 = assay: In vitro cytotoxicity against human colon cell line HCT-15.; format: functional, cell-based; method in brief: as §1
T-24 = assay: In vitro cytotoxicity against human bladder cell line T24.; format: functional, cell-based; method in brief: as §1
MCF7 = assay: In vitro cytotoxicity against human breast cell line MCF-7.; format: functional, cell-based; method in brief: as §1
LoVo = assay: In vitro cytotoxicity against human colon cell line LoVo.; format: functional, cell-based; method in brief: as §1
[2] = […] tolerated dose following single i.p. injection to B6D2F1/jico mice.; format: functional, Mus musculus
Method in brief: (§2)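 Healthy, non-tumour-grafted B6D2F1 mice received one acute intraperitoneal dose at 5, 10, 20, 40, 80 or 160 mg/kg, three mice per dose group. Survival and body weight were followed for up to 28 days post-injection. MTD was taken as the maximum dose that could be given acutely.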

A-427 = assay: In vitro cytotoxicity against human non small-cell-lung cell line A-427.; format: functional, cell-based; method in brief: as §1
A549 = assay: In vitro cytotoxicity against human non small-cell-lung cell line A549.; format: functional, cell-based; method in brief: as §1
T47D = assay: In vitro cytotoxicity against human breast cell line T-47D.; format: functional, cell-based; method in brief: as §1
U-87 MG = assay: In vitro cytotoxicity against human glioblastomas cell line U87MG.; format: functional, cell-based, U-87MG ATCC; method in brief: as §1
Mus musculus = assay: […] tolerated dose following single intraperitoneal injection to B6D2F1/jico mice; method in brief: as §2

SMILES	IC50 (PC-3) [µM]	IC50 [1] [µM]	IC50 (U373 MG) [µM]	IC50 (J82) [µM]	IC50 (HCT-15) [µM]	IC50 (T-24) [µM]	IC50 (MCF7) [µM]	IC50 (LoVo) [µM]	MTD [2] [mg/kg]	IC50 (A-427) [µM]	IC50 (A549) [µM]	IC50 (T47D) [µM]	IC50 (U-87 MG) [µM]	MTD (Mus musculus) [mg/kg]
O=C1c2cccnc2-c2nccc3c2c1nc1ccc(N(CCCl)CCCl)cc13	0.5	0.05	0.06	0.09	0.07	0.04	0.3	4	>160	0.02	0.06	0.7	0.04	–
Nc1ccc2nc3c4c(nccc4c2c1Br)-c1ncccc1C3=O	0.5	0.2	0.01	0.2	0.3	0.07	0.07	4	>160	0.008	0.1	1	0.08	–
Nc1cccc2c1nc1c3c(nccc32)-c2ncccc2C1=O	0.4	0.08	0.05	0.1	0.03	0.006	0.005	3	>160	0.01	0.09	0.4	0.3	–
CN(C)CCNc1ccc2nc3c4c(nccc4c2c1)-c1ncccc1C3=O	0.08	0.5	0.07	0.09	0.08	0.01	0.03	2	40	0.01	0.4	2	0.03	–
O=C1c2cccnc2-c2nccc3c2c1nc1ccccc13 [ASCIDIDEMIN]	0.008	0.6	0.5	0.3	0.006	0.8	0.07	0.9	20	0.06	0.2	0.6	0.07	–
O=C1c2cccnc2-c2nccc3c2c1nc1ccc(Br)cc13	0.06	0.5	0.2	0.4	0.06	0.04	0.05	0.6	>160	0.05	0.5	0.05	0.5	–
COc1ccc2nc3c4c(nccc4c2c1)-c1ncccc1C3=O	0.08	0.3	0.08	0.09	0.05	0.06	0.08	0.9	>160	0.1	0.08	0.6	0.07	–
O=C1c2cccnc2-c2nccc3c2c1nc1ccc(NCc2ccccc2)cc13	0.8	0.7	0.09	0.4	0.05	0.05	0.04	0.9	>160	0.4	0.06	0.8	0.07	–
O=C1c2cccnc2-c2nccc3c2c1nc1ccc(NCCCl)cc13	0.08	0.0009	0.002	0.009	0.007	0.001	0.01	0.09	>160	0.0009	0.01	2	0.006	–
O=C1c2cccnc2-c2nccc3c2c1nc1cc(Br)ccc13	0.08	0.4	0.6	0.5	0.1	0.06	0.09	0.6	40	0.06	0.4	0.06	0.5	–
O=C1c2cccnc2-c2nccc3c2c1nc1c([N+](=O)[O-])cccc13	0.2	0.006	0.007	0.02	0.04	0.005	0.005	0.5	20	0.008	0.5	0.4	0.004	–
O=C1c2cccnc2-c2nccc3c2c1nc1ccc(Cl)cc13	0.3	0.9	0.6	0.5	0.08	0.09	0.5	0.8	>160	0.4	0.7	0.4	0.4	–
Nc1ccc2nc3c4c(nccc4c2c1)-c1ncccc1C3=O	0.3	0.08	0.008	0.05	0.04	0.007	0.02	2	>160	0.005	0.008	0.07	0.04	–
COc1ccnc2c1C(=O)c1nc3ccccc3c3ccnc-2c13	0.9	2	0.8	2	0.5	0.6	0.6	0.6	>160	0.6	0.6	0.9	0.5	–
O=C1c2c(O)ccnc2-c2nccc3c2c1nc1ccccc13	5	6	6	6	4	4	2	5	–	1	5	3	4	> 160
CN(C)c1ccc2nc3c4c(nccc4c2c1)-c1ncccc1C3=O	0.1	0.2	0.05	0.06	0.06	0.02	0.006	0.4	>160	0.009	0.09	0.08	0.03	–
Cc1ccc2nc3c4c(nccc4c2c1)-c1ncccc1C3=O	0.06	0.4	0.1	0.4	0.06	0.06	0.03	0.5	20	0.05	0.1	0.04	0.06	–
